# Measured values collected from several papers.
# Protocols differ between the studies behind these lines.
Compound,system,conditions,endpoint,result
Cc1nc2ccc(F)cc2n1-c1nc(N)c(F)c(Nc2ccc(C(F)(F)F)cc2)n1,"cynomolgus monkey, plasma","oral, 2 mg/kg",bioavailability,66%
C[C@H]1O[C@@H](O[C@H]2[C@@H](O)C[C@H](O[C@H]3[C@@H](O)C[C@H](O[C@H]4CC[C@@]5(C)[C@H](CC[C@@H]6[C@@H]5C[C@@H](O)[C@]5(C)[C@@H](C7=CC(=O)OC7)CC[C@]65O)C4)O[C@@H]3C)O[C@@H]2C)C[C@H](O)[C@@H]1O,Caco-2,"5 µM, 1 h",efflux ratio,6.6
CO[C@H]1CC[C@H](N2C(=O)CNc3ncc(-c4ccc(C(C)(C)O)nc4)nc32)CC1,"human, plasma","oral, 30 mg, multiple doses, patients",Cmax,293 ng/mL
CC(C)(O)c1cn(-c2ccc(-c3cc(F)c(CO)c(S(C)(=O)=O)c3)cc2)c(C(C)(C)c2cccc(F)c2Cl)n1,"male cynomolgus monkey, plasma","intravenous, 1 mg/kg, single dose",Vd,3.2 L/kg
COc1ccc(C(O)COc2ccc(-c3csc(-c4ccc(OCC(O)c5ccc(OC)c(OC)c5)cc4)n3)cc2)cc1OC (stereo not shown),"C57BL/6 mouse, plasma","oral, 30 mg/kg",Tmax,1 h
CC(C)(O)c1cn(-c2ccc(-c3cc(F)c(CO)c(S(C)(=O)=O)c3)cc2F)c(C(C)(C)c2c(Cl)cccc2Cl)n1,"male cynomolgus monkey, plasma","oral, 3 mg/kg, single dose",bioavailability,42%
COc1cc(C(=O)NC2CCN(C)CC2)c(F)cc1Nc1ncc(C(F)(F)F)c(Oc2cccc3c2C(=O)N(C)C3)n1,"human, plasma","oral, 300 mg, single dose, patients",Cmax,4.54 µM
CC(C)n1cc(C#N)c2cc(-n3cc(C(=O)O)cn3)ccc21,"human, plasma","oral, 10 mg, single dose, fasted, healthy volunteers",Cmax,313 ng/mL
CC(C)(O)c1cn(-c2ccc(-c3cccc(S(C)(=O)=O)c3)cc2)c(C(C)(C)c2ccccc2Cl)n1,"male cynomolgus monkey, plasma","oral, 3 mg/kg, single dose",bioavailability,73%
CCc1nc2c(C)cc(N3CCN(CC(=O)N4CC(O)C4)CC3)cn2c1N(C)c1nc(-c2ccc(F)cc2)c(C#N)s1,"human, plasma","oral, 1500 mg, single dose, fed, healthy volunteers",Cmax,19000 ng/mL
C=CC(=O)N1CC2CC(n3nc(-c4ccc(C(=O)Nc5ccccn5)cc4)c4c(N)ncnc43)CC2C1 (stereo not shown),"SCID mouse, plasma","oral, 5 mg/kg",Tmax,1 h
CN1CCC[C@H](CN2c3ccccc3Sc3ccccc32)C1.Cl,"mouse, plasma","intraperitoneal, 32 mg/kg, single dose",Tmax,1 h
CC(C)(C)c1ccc(O)c(CN(Cc2cc(C(C)(C)C)ccc2O)C2CCC(NC(N)=O)CC2)c1 (stereo not shown),"male C57BL/6 mouse, brain","intraperitoneal, 5 mg/kg, single dose",Tmax,0.5 h
